Data from ChEMBL document CHEMBL1122638, “8-Methoxypsoralen-nucleic acid photoreaction. Effect of methyl substitution on pyrone vs. furan photoaddition” (J Med Chem, 1984).

Tests used:
Type in all cases: functional
[1] = Pyrone monoadduct distribution (product resulting from photoaddition with the nucleic acid poly (dA-dT)) after 10 min irradiation at 360 nm
Summary of the method: (§1)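 Alternating poly(dA-dT)·poly(dA-dT), 1 mg (1.5 µmol base pairs) in 1 mL 10 mM Tris pH 7.2, with 0.3 µmol tritiated psoralen added in 95% EtOH. Irradiated 10 min at 10 °C. Polymer ethanol-reprecipitated, then digested sequentially with DNase II (pH 5, 37 °C), phosphodiesterase II (pH 7) and alkaline phosphatase (pH 7.8-8.0). Adducts resolved by reverse-phase HPLC (water-methanol gradient, pH 2.2 phosphate), with A254 and ³H scintillation counting.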

[2] = Total radioactivity (pyrone monoadduct, furan monoadduct and diadduct resulting from photoaddition with the nucleic acid poly (dA-dT)) after 10 min irradiation at 360 nm; summary of the method: as §1
[3] = Furan monoadduct and diadduct distribution (products resulting from photoaddition with the nucleic acid poly (dA-dT)) after 10 min irradiation at 360 nm; summary of the method: as §1
[4] = Total radioactivity after 10 min irradiation at 360 nm; summary of the method: as §1

| Structure (SMILES) | Radioactivity [1] [%] | Radioactivity [2] [%] | Radioactivity [3] [%] | Radioactivity [4] [%] |
| --- | --- | --- | --- | --- |
| COc1c2occc2cc2ccc(=O)oc12 | 19 | 94 | 75 |  |
| COc1c2oc(C)cc2cc2ccc(=O)oc12 | 17 |  | 73 | 90 |
| COc1c2occc2cc2c(C)cc(=O)oc12 | 2 |  | 94 | 96 |
| COc1c2oc(C)cc2cc2c(C)cc(=O)oc12 | 2 |  | 94 | 96 |
